In assay [1] the target is T1, Growth factor receptor-bound protein 2 (Homo sapiens, UniProt P62993). As to the kind of experiment: Inhibition of Growth factor receptor bound protein 2 SH2 domain binding in plasmon resonance binding assay. The gist of the method:
(§1)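 Biotin-DDPSpYVNVQ (SHC phosphopeptide) immobilized on SA5 streptavidin chips at 2 nM. Equilibrium Ru was read 20 s after flow ended and compared with binding without inhibitor to derive IC50. Two experiments on separate chips.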

Assay [2] concerns the target T1, Growth factor receptor-bound protein 2. As to the kind of experiment: (§2) Inhibition of Grb2 SH2 domain binding in MDA-MB-453 human breast carcinoma cell lysates. The essentials:
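Lysates of serum-treated MDA-MB-453 cells were made in 1% Triton X-100/PBS with 0.2 mM NaVO4 and incubated 30 min with compound. Grb2 was immunoprecipitated from 5 mg lysate with anti-Grb2 and protein A Sepharose. Proteins were resolved by 8–16% SDS-PAGE, and coprecipitated p185erbB-2 was detected by anti-phosphotyrosine Western blot. Single experiment, equal lysate amounts.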

For assay [3] the target is unchanged. Kind of assay: Inhibition of Grb2 SH2 domain binding by surface plasmon resonance. The essentials:
as §1
In general terms: Surface plasmon resonance follows binding to a sensor surface in real time, without labels.

For assay [4] the target is unchanged. The description is as §2. To be noted: in the assay text read “cells” for “cell lysates”.
The target is the same in assay [5]. Kind of assay: Inhibition of Grb2 SH2 domain binding.

Positions of bridges follow the written chain, without caps; N, C: chain ends. Non-standard residues stand in square brackets, D forms with d. Residues, ends and D or L forms follow the SMILES beside them. pY = N[C@@H](Cc1ccc(OP(=O)(O)O)cc1)C(=O)O

The IC50 is the concentration needed to halve the response being measured. Higher therefore signals lower potency.

T1 sequence (P62993 whole entry, the tested form may be a part): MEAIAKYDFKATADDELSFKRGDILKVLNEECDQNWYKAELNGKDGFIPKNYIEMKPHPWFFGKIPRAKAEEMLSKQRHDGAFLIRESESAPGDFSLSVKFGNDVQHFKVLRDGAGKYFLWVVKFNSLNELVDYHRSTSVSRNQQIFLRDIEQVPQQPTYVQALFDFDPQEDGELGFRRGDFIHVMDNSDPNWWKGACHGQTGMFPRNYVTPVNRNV

On to `CC(=O)N[C@@H](Cc1ccc(C(F)(F)P(=O)(O)O)cc1)C(=O)NC1(C(=O)N[C@@H](CC(N)=O)C(=O)NCCCc2cccc3ccccc23)CCCCC1`, for which the concentration for half-maximal inhibition (IC50) in assay [1] came out at 80 nM; in assay [2] it was 500 nM.

`CC(=O)N[C@@H](Cc1ccc(OP(=O)(O)O)cc1)C(=O)NC1(C(=O)N[C@@H](CC(N)=O)C(=O)NCCCc2cccc3ccccc23)CCCCC1`: in assay [3], the IC50 is 70 nM.

In assay [4], `CC(=O)N[C@@H](Cc1ccc(O)cc1)C(=O)NC1(C(=O)N[C@@H](CC(N)=O)C(=O)NCCCc2cccc3ccccc23)CCCCC1` had an IC50 of over 50000 nM.

With `CC(=O)N[C@@H](Cc1ccc(CP(=O)(O)O)cc1)C(=O)NC1(C(=O)N[C@@H](CC(N)=O)C(=O)NCCCc2cccc3ccccc23)CCCCC1`, the IC50 is 80 nM in assay [1] and 500 nM in assay [2].

`CC(=O)N[C@@H](Cc1ccc(OCC(=O)O)c(C(=O)O)c1)C(=O)NC1(C(=O)N[C@@H](CC(N)=O)C(=O)NCCCc2cccc3ccccc23)CCCCC1`: the IC50 in assay [1] came out at 6700 nM.

`CC(=O)N[C@@H](Cc1ccc(OP(=O)(O)O)cc1)C(=O)NC1(C(=O)N[C@@H](CC(N)=O)C(=O)NCCCc2c(O)ccc3ccccc23)CCCCC1`: the IC50 in assay [5] turned out to be 11 nM.

With `CC(=O)N[C@@H](Cc1ccc(OCC(=O)O)c(OCC(=O)O)c1)C(=O)NC1(C(=O)N[C@@H](CC(N)=O)C(=O)NCCCc2cccc3ccccc23)CCCCC1`, the IC50 in assay [1] is over 100000 nM.

Turning to `NC(=O)C[C@H](NC(=O)C1(NC(=O)[C@H](Cc2ccc(OCC(=O)O)c(C(=O)O)c2)NC(=O)C(=O)O)CCCCC1)C(=O)NCCCc1cccc2ccccc12`, the IC50 came out at 1300 nM in assay [1] and 500 nM in assay [2].

Consider `NC(=O)C[C@H](NC(=O)C1(NC(=O)[C@H](Cc2ccc(CP(=O)(O)O)cc2)NC(=O)C(=O)O)CCCCC1)C(=O)NCCCc1cccc2ccccc12`, for which the IC50 in assay [2] was 500 nM.

The compound `CC[C@H](C)[C@@H]1NC(=O)[C@H](Cc2ccc(OP(=O)(O)O)cc2)NC(=O)[C@@H](NC(C)=O)CSSC[C@@H](C(N)=O)NC(=O)[C@H](CC(N)=O)NC1=O` (Ac-C[pY]INC-NH2; disulfide 1-5) gave an IC50 in assay [5] of 370 nM.

Regarding `CC(C)[C@H](NC(=O)[C@H](CC(N)=O)NC(=O)[C@@H](NC(=O)[C@H](Cc1ccc(OP(=O)(O)O)cc1)NC(=O)[C@H](CO)NC(=O)[C@@H]1CCCN1C(=O)[C@H](CC(=O)O)NC(=O)[C@@H](N)CC(=O)O)C(C)C)C(=O)N[C@@H](CCC(N)=O)C(=O)O` (H-DDPS[pY]VNVQ-OH), the IC50 in assay [5] came to 1300 nM.

Values taken from ChEMBL document CHEMBL1132201, “Potent inhibition of Grb2 SH2 domain binding by non-phosphate-containing ligands” (J Med Chem, 1999).
